# Measured values as given in ChEMBL document CHEMBL4513216, “Probing the Open Global Health Chemical Diversity Library for Multistage-Active Starting Points for Next-Generation Antimalarials” (ACS Infect Dis, 2020).
# Test: Toxicity liver stage against HepG2, at 10uM
# Assay type: cell-based
# Set-up: test concentration 10 uM, cell line HepG2-A16-CD81EGFP
# Settings: human, HepG2-A16-CD81EGFP cells; read-out: INHIBITION
# How it was run: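 Uninfected HepG2-A16-CD81EGFP cells, 3 × 10^3 per well, 1536-well, plated on prespotted compound at 10 μM final, parasite-free screening media added to match infected plates; puromycin 10 μM positive, DMSO 0.5% negative; run in parallel with 48 h PbLuc assay at 37 °C, 5% CO2; viability by CellTiter-Glo luminescence, normalized to controls.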
row,SMILES,cytotoxicity at 10 µM
1,Cc1ccc(CNC2(Cc3cc(-c4ccccc4)on3)COC2)o1,-3.24%
2,CCNC(=O)N1C[C@@H]2OCC(=O)N(Cc3cccnc3)[C@@H]2C1,7.95%
3,CCNC(=O)c1cn(C(C)(C)C)c2ncccc12,-1.28%
4,CCCC(O)CN1CCC(=O)N(CCOC)Cc2cc3c(cc21)OCO3 (stereo not given),6.91%
5,CO[C@@H]1CN(c2ccccc2)S(=O)(=O)[C@@]12CCN(CC1CC1)C2,1.84%
6,COc1ccc(CCC(=O)Nc2ccc3ncn(C)c(=O)c3c2)cc1,6.44%
7,Cc1cc(NC(=O)Cn2cnc(-c3cccs3)cc2=O)no1,-0.243%
8,O=C(NCc1ccccc1)N1CCC(Oc2ncccc2Cl)CC1,17%
9,O=C(NC1CCN(c2nccs2)CC1)c1cccs1,4.17%
10,CC(C)Nc1nc(N2CCCC2)nc2c1CN(C)CC2,-0.376%
11,Cc1nc(-c2nc(C(=O)N3CCOCC3)c3ccccn23)cn1C(C)C,1.53%
12,O=C(c1ccco1)N1CCC[C@]2(C[C@H](Oc3ncccc3F)CO2)C1,2.49%
13,CCN1CC2(CC1=O)CN(C(=O)c1ccco1)CCN(C(=O)C(C)C)C2 (stereo not given),-9.16%
14,CC(C)NC(=O)N1CCN(C(=O)C(C)C)CC2(CC(=O)N(C)C2)C1 (stereo not given),-0.704%
15,O=C(N1CCOCC1)[C@@]12CCO[C@@H]1CCN(CC1CCC1)C2,11.1%
16,CN(C)Cc1nnc2n1CCCN(C(=O)c1c[nH]cn1)C2,3.77%
17,O=C(COc1coc(CN2CCCCC2)cc1=O)Nc1ccccc1Cl,3.72%
18,Cc1ccc(NC(=O)CCc2cnn(C)c2)cc1F,-1.69%
19,CC(C)(C)C(=O)N1CCCC1(C(=O)N1CCCC1)c1cnccn1 (stereo not given),4.84%
20,O=C(NCCc1cc(N2CCOCC2)nc(NC2CC2)n1)C1CC1,-0.995%
21,Cc1noc(C)c1-c1cncc(C2CCCN2Cc2cncnc2)n1 (stereo not given),5.25%
22,Cc1ccc(C)c(CC(=O)Nc2cccc(C(=O)N(C)C)n2)c1,-6.56%

row,SMILES,cytotoxicity at 10 µM
1,O=C(C1CC1)N1CCCCCC1C1CCN(c2ncccn2)CC1 (stereo not given),-9.56%
2,O=S(=O)(CCCn1cncn1)Cc1ccccc1Cl,-5.91%
3,CCOC(=O)CN(CC(F)(F)F)C(=O)c1nc(C)n2ccccc12,-20.9%
4,CC(CNC(=O)CCc1ccccn1)c1ccsc1 (stereo not given),-3.3%
5,Cn1cc(CNC2CCc3ncnn3C2)c(-c2ccncc2)n1 (stereo not given),-8.55%
6,COc1ccccc1S(=O)(=O)N1CC(N(C)C)Cc2ccccc21 (stereo not given),0.243%
7,CCS(=O)(=O)NCCNC(=O)c1cnc(-c2ccccc2)nc1,13.8%
8,Cc1c(NCC(C)(C)C)cccc1C(=O)N(C)Cc1ncnn1C,22.5%
9,COc1cc(OC)cc(C2(O)CCN(Cc3nc(C)c(C)o3)CC2)c1,-7.06%
10,NC(=O)C(NC(=O)Cc1cnn(-c2ccccc2)n1)c1ccccc1 (stereo not given),-3.05%
11,CCn1cc(CNc2ccc(F)c(N3CCCS3(=O)=O)c2)cn1,-17%
12,CCCN1CCCN(CCCOc2cccc(C#N)c2)CC1,18%
13,Cc1cc(C)c2c(c1)C(NC(=O)CSc1nnc[nH]1)CCO2 (stereo not given),-3.91%
14,Cc1cc(C(=O)Nc2cccn(Cc3ccc(F)cc3)c2=O)no1,3.15%
15,Cn1c(N)nnc1SCc1cc(Br)ccc1Cl,-21.7%
16,Nc1nc(CN2CCN(c3nccs3)CC2)cs1,4.79%
17,CN(C(=O)c1cccn1C)C1CCC(NC(=O)OC(C)(C)C)CC1 (stereo not given),-4.18%
18,Cc1noc(C)c1CNC(C(=O)N1CCOCC1)C(C)C (stereo not given),4.55%
19,O=C(c1cc(-n2cccn2)ccn1)N(CC(F)(F)F)C1CCCC1,5.49%
20,NC(=O)C(NC(=O)COC1CCCCC1)c1ccccc1 (stereo not given),-4.65%
21,CN(C)S(=O)(=O)N1CCCC1C(=O)N1CCSCC1 (stereo not given),6.67%
22,CSC(CNS(N)(=O)=O)c1cccc(Cl)c1 (stereo not given),-14.3%

row,SMILES,cytotoxicity at 10 µM
1,CN(C(=O)C1CSCN1S(=O)(=O)c1ccc(F)cc1)C1CC1 (stereo not given),1.18%
2,O=C(c1ccco1)N1CCO[C@@H]2CNC[C@@H]21,-108%
3,c1cnc(N2CCOCC3(CNCCO3)C2)nc1 (stereo not given),-112%
4,CCOCC1CN(c2ncccn2)Cc2cnn(CC3CCOCC3)c21 (stereo not given),2.97%
5,O=C(c1cnccn1)N1C[C@@H]2CN(Cc3cccnc3)CCO[C@@H]2C1,2.89%
6,CN1CCN(Cc2ccoc2)Cc2cccnc21,0.899%
7,COCCCN1CCN(c2ncnc3nc(C)cc(C)c23)CC1,1.54%
8,CCCc1nnc(NCCc2noc(C3CCCC3)n2)o1,20.2%
9,CC(=O)N1CCN(Cc2ccc(C(F)(F)F)cc2F)CC(O)C1 (stereo not given),-5.34%
10,CCc1cc(NCCNC(=O)c2cccnc2)n2nc(C)c(C)c2n1,-3.05%
11,O=C(O)C1(Oc2ccc3ccccc3c2)CCN(c2ncccn2)CC1,1.46%
12,COCCCC1CCCCN1Cc1cc(F)ccc1-n1cccn1 (stereo not given),-3.13%
13,O=C(CC1CCC1)N1CCCC(CO)(CC2CC2)C1 (stereo not given),7.18%
14,CCc1ccccc1OC1CN(C(=O)c2sccc2N)C1,14.4%
15,Cc1cccnc1CN1CCN(CC(=O)N(C)C)[C@@H]2CS(=O)(=O)C[C@@H]21,-2.33%
16,COc1cc(F)ccc1C(C(=O)O)N1CCN(C2CCCCC2)CC1 (stereo not given),-8.93%
17,CC(C)c1nc(N2CC[C@@H](N(C)CCc3ccccn3)[C@H](O)C2)no1,-0.662%
18,Clc1ccccc1CCn1ccnc1-c1cn(C2CCNCC2)nn1,0.33%
19,CC1(C(=O)N2CCC(n3cc(C4(O)CCCC4)nn3)CC2)CCCCC1,0.68%
20,CN(Cc1cccc(-n2cccn2)c1)C(=O)c1cccc(N(C)C)c1,-0.809%
21,CN(Cc1ccc(CCC(C)(C)O)cc1)Cc1cccc(O)c1,-7.43%
22,Cc1ccc(OCC2CCCN(Cc3ccc(CO)o3)C2)cc1 (stereo not given),5.66%

row,SMILES,cytotoxicity at 10 µM
1,CCC(C)N(Cc1cccnc1)C(=O)CCSC (stereo not given),0.305%
2,O=C(c1ccc[nH]1)N1CCc2c(cccc2S(=O)(=O)N2CCOCC2)C1,-15%
3,Cc1ccccc1C(C(=O)N1CCN(C(=O)c2ccc[nH]2)CC1)N(C)C (stereo not given),-7.98%
4,Cn1c(CCC(=O)N2CCCC3(CNC(=O)O3)C2)nc2cccnc21 (stereo not given),2.3%
5,CN(CCO)C1CCN(c2ncc3c(n2)CCN3c2ccccc2)CC1,-2.3%
6,CC1(C)CN(C(=O)c2cnc(-c3ccccn3)nc2)CC[C@]1(C)O,-2.52%
7,CN1CCC(N2CCN(C(C(=O)O)c3cccc4c3OCC4)CC2)CC1 (stereo not given),11%
8,CC(C)C(Nc1nc(C(F)(F)F)nc2ccccc12)C(=O)O (stereo not given),-1.98%
9,CCC(NC(=O)C(C)C)c1ccccc1C (stereo not given),5.81%
10,Cc1ccc([C@@H]2CN(S(=O)(=O)c3cc(C)ccc3F)C[C@H]2N(C)C)cc1,-7.21%
11,COc1cn(-c2ccccc2)nc1C(=O)NCCN1CCCC(C)C1 (stereo not given),2.12%
12,O=C(c1ccc(-n2cnnc2)cc1)N1CCC(Nc2cccnn2)CC1,-6.12%
13,CC1CN(C)CCN1CC(=O)NCCOc1cccc(F)c1 (stereo not given),-11.7%
14,COc1ccccc1CC(=O)N1CCC(NCc2ccncc2)CC1,-9.69%
15,CN(C)c1cc(CNC(=O)Nc2ccc(C#N)cc2)ccn1,-5.66%
16,CCc1nc(C2CCCN2CCS(=O)(=O)c2ccccc2)no1 (stereo not given),-8.1%
17,CCn1ccnc1CN1CCN(CC(=O)NC2CCOCC2)CC1,-6.22%
18,c1ccc(-c2nc(CN3CCOC(Cn4cccn4)C3)co2)cc1 (stereo not given),0.724%
19,Cc1cccc(N(C)S(=O)(=O)c2cc(C(=O)O)cs2)c1,-6.12%
20,COc1c(Br)cc(Br)cc1CNC(C)Cn1cccn1 (stereo not given),3.64%
21,CCc1nc(CN2CCCN(c3nccs3)CC2)no1,-6.44%
22,CC(CCc1ccco1)NC(=O)Nc1cc(C(F)(F)F)c[nH]c1=O (stereo not given),-6.9%

row,SMILES,cytotoxicity at 10 µM
1,CN(C)c1cc(C(=O)N2CCCC(n3cccn3)C2)ccn1 (stereo not given),-0.781%
2,CN(C)c1cc(C(=O)N2CCN(c3cnccn3)CC2)ccn1,-7.64%
3,Cc1nc(CN2CCOC(CNc3cccnn3)C2)cs1 (stereo not given),-12%
4,COC(=O)NCC1CCC2(CCNCC2)O1 (stereo not given),1.82%
5,COc1ccc(CN2CCc3nnc(COCCN(C)C)n3CC2)cc1,4.5%
6,O=C(c1ccco1)N1C[C@@H]2OCCN(c3ncccn3)[C@@H]2C1,6.4%
7,O=S(=O)(N1CCCCC1)N1CCc2nc(C3CCNCC3)ncc2C1,-4.15%
8,Cn1ccnc1C(=O)N[C@@H]1CN(Cc2cccs2)[C@@H]2CCCO[C@@H]21,3.16%
9,Cc1ccc(C(=O)N2CC[C@@H]3CN(C4CCOCC4)CCO[C@@H]3C2)o1,-121%
10,CC(C)c1nn(C)c(N(C)C)c1CNC(C)c1ccc2c(c1)OCO2 (stereo not given),-4.49%
11,Cc1ccc(CN2CCc3c(COC(C)C)nn(C)c3C2)s1,0.661%
12,CN1CCC2(CC1)CN(CC1CC1)CC21CCNC1=O (stereo not given),2.02%
13,Cc1cc(CN2CCC3(CC2)COC(COCC2CC2)C3)no1 (stereo not given),-107%
14,Cc1cccc(CO[C@H]2CN(c3nnc(C)s3)[C@@H]3CCCO[C@H]23)n1,4.47%
15,CCOCCN1CCO[C@H]2[C@H](OCc3ccccn3)CC[C@@H]21,-113%
16,Cc1ccoc1C(=O)N1CCO[C@H]2[C@H](OCCN(C)C)CC[C@@H]21,-5.88%
17,O=C([C@H]1CN(Cc2nccs2)C[C@H]2OCC[C@@H]12)N1CCCCO1,-111%
18,CO[C@H]1CC[C@H]2[C@H]1OCCN2Cc1ccc(F)c(F)c1,22.3%
19,Cc1nnc(N2CCCC3(CN(Cc4cccnc4)CCO3)C2)o1 (stereo not given),4.96%
20,CC(C)NC(=O)N1Cc2nccn2CC(COc2cccnc2)C1 (stereo not given),7.77%
21,Cn1cc(CN2CCCC3(CCN(c4nncs4)C3)C2)cn1 (stereo not given),5.41%
22,CCS(=O)(=O)N1C[C@@H]2C[C@H](C(=O)N(C)C)[C@H](C1)O2,5.58%
